Series [1] concerns the target Cytochrome P450 2D6 (Homo sapiens, UniProt P10635). The series is described as follows: Inhibition of CYP2D6 (unknown origin). Format: ADME.
Series [2] is described as follows: (§1) Inhibition of rhesus monkey CYP11B2 expressed in V79 cells incubated for 1 hr before 11-deoxycorticosterone substrate addition by HTRF-based assay. The class given is cell-based, Macaca mulatta.
In series [3] the test system is Rhesus monkey. The series is described as follows: Reduction in aldosterone levels in low sodium diet fed rhesus monkey at 0.3 mg/kg, iv followed by 0.3 mg/kg ACTH dosing and measured 30 mins to 180 mins post ACTH administration by UPLC coupled with tandem mass spectrometry. The class given is functional. Conditions: Macaca mulatta. Summed up: (§2)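 Anesthetized rhesus monkeys were given i.v. doses from 0.001 to 0.3 mg/kg. Plasma aldosterone and 11-deoxycortisol were quantified by LC-MS at time points up to 180 min postdose, and AUCs were determined for each. Plasma drug was measured at 90 min postdose. Free (unbound) concentrations were calculated from the measured fraction unbound in rhesus plasma.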

Series [4] concerns Rhesus monkey. As to the kind of experiment: Reduction in aldosterone levels in low sodium diet fed rhesus monkey assessed as free plasma concentration causing reduction in aldosterone at 0.01 mg/kg, iv followed by 0.3 mg/kg ACTH dosing and measured 90 mins post ACTH administration by UPLC coupled with tandem mass spectrometry. The class given is functional, Macaca mulatta. Put shortly: as §2

The test system of series [5] is Rhesus monkey. As to the kind of experiment: Reduction in aldosterone levels in low sodium diet fed rhesus monkey assessed as free plasma concentration causing reduction in aldosterone at 0.3 mg/kg, iv followed by 0.3 mg/kg ACTH dosing and measured 90 mins post ACTH administration by UPLC coupled with tandem mass spectrometry. The class given is functional, Macaca mulatta. Summed up:
as §2

Series [6] has as its system Rhesus monkey. As to the kind of experiment: Increase in 11-deoxycortisol levels in low sodium diet fed rhesus monkey up to 0.3 mg/kg, iv followed by 0.3 mg/kg ACTH dosing and measured 30 mins to 180 mins post ACTH administration by UPLC coupled with tandem mass spectrometry. The note with it: Macaca mulatta. The class given is functional, organism-based. Put shortly:
as §2

Series [7] is described as follows: Inhibition of rhesus monkey CYP11B1. Also noted: species or system Macaca mulatta.
In series [8] the test system is Rhesus monkey. As to the kind of experiment: […] in 11-deoxycortisol levels in low sodium diet fed rhesus monkey at free plasma concentration up to 27 nM dosed at 0.01 to 0.3 mg/kg, iv followed by 0.3 mg/kg ACTH dosing and measured 90 mins post ACTH administration by UPLC coupled with tandem mass spectrometry. Format: functional, organism-based. Conditions: Macaca mulatta. Put shortly:
as §2

In series [9] the test system is Rhesus monkey. The series is described as follows: In-vivo inhibition of CYP11B1 in low sodium diet fed rhesus monkey at free plasma concentration up to 27 nM dosed at 0.01 to 0.3 mg/kg, iv followed by 0.3 mg/kg ACTH dosing and measured 90 mins post ACTH administration by UPLC coupled with tandem mass spectrometry. The note with it: Macaca mulatta. The class given is functional, organism-based. Summed up: as §2

Series [10] concerns the target T1, Cytochrome P450 11B2, mitochondrial (Homo sapiens, UniProt P19099).
T1 sequence (P19099 whole entry): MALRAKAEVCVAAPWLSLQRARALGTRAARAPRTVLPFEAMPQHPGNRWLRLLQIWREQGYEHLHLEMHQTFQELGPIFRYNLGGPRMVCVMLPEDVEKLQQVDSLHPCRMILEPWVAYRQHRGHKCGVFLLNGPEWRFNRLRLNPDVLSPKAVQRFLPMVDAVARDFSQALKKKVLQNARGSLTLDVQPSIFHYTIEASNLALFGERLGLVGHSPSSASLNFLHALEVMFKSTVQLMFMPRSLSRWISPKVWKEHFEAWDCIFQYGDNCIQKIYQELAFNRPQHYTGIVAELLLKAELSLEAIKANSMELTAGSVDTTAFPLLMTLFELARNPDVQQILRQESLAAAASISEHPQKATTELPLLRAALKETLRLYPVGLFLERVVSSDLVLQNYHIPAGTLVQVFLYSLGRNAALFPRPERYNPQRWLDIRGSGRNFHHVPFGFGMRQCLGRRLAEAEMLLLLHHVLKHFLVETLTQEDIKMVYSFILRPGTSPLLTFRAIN
The series is described as follows: Inhibition of human CYP11B2 expressed in V79 cells incubated for 1 hr before 11-deoxycorticosterone substrate addition by HTRF-based assay. Format: cell-based. Put shortly:
(§3)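 Human CYP11B2 and CYP11B1 inhibition was tested in cell-based assays. Selectivity was taken as the hCYP11B1 IC50 divided by the hCYP11B2 IC50.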

Series [11] addresses T2, Cytochrome P450 11B1, mitochondrial (Homo sapiens, UniProt P15538).
T2 sequence (P15538 whole entry): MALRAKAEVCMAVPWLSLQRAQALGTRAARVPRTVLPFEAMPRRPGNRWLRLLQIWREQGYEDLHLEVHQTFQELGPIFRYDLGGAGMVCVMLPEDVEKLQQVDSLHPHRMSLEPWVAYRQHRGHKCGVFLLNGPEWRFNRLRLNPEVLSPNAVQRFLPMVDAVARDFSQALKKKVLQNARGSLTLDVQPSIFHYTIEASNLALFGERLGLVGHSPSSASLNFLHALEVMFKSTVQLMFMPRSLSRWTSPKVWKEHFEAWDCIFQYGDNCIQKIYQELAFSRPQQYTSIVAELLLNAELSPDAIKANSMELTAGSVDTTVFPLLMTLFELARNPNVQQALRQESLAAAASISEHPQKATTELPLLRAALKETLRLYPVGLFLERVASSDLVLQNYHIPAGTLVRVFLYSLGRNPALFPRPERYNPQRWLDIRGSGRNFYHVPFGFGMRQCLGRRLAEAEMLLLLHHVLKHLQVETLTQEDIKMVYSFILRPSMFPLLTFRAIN
The series is described as follows: Inhibition of human CYP11B1 expressed in V79 cells incubated for 1 hr before 11-deoxycortisol substrate addition by HTRF-based assay. Format: cell-based. Put shortly: as §3

Series [12] concerns the target T3, Alpha-2B adrenergic receptor (Homo sapiens, UniProt P18089).
T3 sequence (P18089 whole entry): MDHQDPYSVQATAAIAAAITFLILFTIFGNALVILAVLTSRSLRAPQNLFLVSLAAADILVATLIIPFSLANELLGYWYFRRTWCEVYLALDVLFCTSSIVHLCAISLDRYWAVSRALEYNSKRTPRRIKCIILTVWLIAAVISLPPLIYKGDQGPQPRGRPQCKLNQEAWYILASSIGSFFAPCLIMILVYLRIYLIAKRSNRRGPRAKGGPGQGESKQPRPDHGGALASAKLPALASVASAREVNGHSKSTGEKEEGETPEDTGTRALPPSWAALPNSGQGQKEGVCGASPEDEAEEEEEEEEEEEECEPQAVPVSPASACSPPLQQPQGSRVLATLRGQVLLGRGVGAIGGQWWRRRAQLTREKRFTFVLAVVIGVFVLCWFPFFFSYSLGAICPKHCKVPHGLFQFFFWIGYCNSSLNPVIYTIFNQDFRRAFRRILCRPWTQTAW
The series is described as follows: Inhibition of adrenergic alpha-2B receptor (unknown origin). Put shortly: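 Binding activity was profiled across a panel of 114 receptors, enzymes and ion channels, with an IC50 determined against any target that was hit.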

A short description of series [13]: Half life in rhesus monkey at 1 mg/kg, po or 0.5 mg/kg, iv by LC-MS/MS method. Format: ADME, organism-based, Macaca mulatta. The note with it: in vivo.
Series [14] has as its system V79. Described as §1. The class given is cell-based. The note with it: Macaca mulatta.
In series [15] the target is Sodium channel protein type 5 subunit alpha (Homo sapiens, UniProt Q14524). As to the kind of experiment: Block of Nav1.5 ion channel in functional assay (unknown origin).
For series [16], the target named is Voltage-dependent L-type calcium channel subunit alpha-1C (Homo sapiens, UniProt Q13936). As to the kind of experiment: Block of Cav1.2 ion channel in functional assay (unknown origin).

Active and inactive are the calls of the source. No cut-off for these calls is given here.

Chain of Cytochrome P450 2D6 (P10635 whole entry): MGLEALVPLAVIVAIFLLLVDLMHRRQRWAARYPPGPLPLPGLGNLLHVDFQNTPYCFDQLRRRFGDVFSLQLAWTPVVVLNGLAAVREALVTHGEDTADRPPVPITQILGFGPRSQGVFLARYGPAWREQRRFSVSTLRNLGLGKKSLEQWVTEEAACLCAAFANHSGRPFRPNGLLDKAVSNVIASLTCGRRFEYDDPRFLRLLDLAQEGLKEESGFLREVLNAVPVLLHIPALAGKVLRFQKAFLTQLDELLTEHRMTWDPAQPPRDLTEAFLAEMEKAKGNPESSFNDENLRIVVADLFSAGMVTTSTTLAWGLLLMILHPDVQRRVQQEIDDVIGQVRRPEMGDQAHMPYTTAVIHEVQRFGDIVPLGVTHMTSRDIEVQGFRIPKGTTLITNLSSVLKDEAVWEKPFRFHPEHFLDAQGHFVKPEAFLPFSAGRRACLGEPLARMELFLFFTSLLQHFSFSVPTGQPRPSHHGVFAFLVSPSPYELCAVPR
Chain of Voltage-dependent L-type calcium channel subunit alpha-1C (Q13936 whole entry): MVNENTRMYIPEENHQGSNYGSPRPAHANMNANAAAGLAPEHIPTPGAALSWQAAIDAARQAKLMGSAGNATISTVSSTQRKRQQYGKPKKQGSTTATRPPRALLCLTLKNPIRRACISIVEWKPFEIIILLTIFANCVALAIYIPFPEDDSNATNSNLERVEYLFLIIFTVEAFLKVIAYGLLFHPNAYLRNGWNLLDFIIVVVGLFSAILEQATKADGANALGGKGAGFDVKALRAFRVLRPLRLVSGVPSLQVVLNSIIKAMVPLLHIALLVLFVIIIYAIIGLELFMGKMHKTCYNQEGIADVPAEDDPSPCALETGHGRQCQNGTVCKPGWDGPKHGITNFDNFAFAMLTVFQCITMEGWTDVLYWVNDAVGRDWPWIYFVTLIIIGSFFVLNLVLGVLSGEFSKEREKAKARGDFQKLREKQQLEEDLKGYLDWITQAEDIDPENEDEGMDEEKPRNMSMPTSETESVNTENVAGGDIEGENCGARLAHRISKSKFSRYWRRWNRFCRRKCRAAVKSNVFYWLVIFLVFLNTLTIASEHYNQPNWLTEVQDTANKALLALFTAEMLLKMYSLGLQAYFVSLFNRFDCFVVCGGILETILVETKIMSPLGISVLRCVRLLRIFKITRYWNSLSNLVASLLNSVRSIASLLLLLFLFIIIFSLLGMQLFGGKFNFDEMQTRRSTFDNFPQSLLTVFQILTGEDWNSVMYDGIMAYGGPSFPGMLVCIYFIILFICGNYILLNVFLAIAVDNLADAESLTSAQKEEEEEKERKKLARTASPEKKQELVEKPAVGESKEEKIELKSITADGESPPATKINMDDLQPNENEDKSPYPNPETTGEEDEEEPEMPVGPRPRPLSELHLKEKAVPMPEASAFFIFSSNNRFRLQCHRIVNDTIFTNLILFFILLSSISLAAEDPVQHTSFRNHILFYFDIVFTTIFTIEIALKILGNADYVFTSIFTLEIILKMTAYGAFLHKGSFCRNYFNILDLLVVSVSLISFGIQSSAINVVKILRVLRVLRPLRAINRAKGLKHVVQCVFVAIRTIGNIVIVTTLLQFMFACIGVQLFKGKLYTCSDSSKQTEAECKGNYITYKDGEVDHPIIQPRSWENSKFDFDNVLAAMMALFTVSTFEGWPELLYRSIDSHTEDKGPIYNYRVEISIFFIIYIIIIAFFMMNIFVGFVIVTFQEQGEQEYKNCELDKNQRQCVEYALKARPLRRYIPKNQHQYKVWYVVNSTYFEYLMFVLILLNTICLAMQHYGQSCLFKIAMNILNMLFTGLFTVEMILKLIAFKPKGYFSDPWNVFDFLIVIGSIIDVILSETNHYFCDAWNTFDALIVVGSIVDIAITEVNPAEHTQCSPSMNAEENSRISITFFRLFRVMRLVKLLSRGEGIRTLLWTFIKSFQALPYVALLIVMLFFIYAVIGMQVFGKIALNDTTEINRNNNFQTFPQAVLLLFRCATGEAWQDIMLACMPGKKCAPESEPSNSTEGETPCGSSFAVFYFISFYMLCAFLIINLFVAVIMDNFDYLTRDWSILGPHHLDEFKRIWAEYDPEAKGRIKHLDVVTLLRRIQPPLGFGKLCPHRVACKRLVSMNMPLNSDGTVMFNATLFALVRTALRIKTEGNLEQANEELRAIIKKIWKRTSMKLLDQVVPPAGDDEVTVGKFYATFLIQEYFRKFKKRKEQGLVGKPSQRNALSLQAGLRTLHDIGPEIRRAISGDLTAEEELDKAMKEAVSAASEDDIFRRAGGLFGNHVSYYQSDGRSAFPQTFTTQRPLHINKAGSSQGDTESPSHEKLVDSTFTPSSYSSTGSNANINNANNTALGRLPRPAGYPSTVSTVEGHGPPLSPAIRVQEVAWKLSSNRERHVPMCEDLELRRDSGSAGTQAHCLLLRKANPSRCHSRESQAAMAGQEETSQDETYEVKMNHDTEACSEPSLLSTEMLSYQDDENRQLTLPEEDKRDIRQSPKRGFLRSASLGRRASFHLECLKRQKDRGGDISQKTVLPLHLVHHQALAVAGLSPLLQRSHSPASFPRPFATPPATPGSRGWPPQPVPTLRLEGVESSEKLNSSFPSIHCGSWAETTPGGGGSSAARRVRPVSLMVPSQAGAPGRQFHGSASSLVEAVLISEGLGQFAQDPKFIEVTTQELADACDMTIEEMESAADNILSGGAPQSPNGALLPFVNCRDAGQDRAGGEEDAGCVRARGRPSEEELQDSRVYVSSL
Chain of Sodium channel protein type 5 subunit alpha (Q14524 whole entry): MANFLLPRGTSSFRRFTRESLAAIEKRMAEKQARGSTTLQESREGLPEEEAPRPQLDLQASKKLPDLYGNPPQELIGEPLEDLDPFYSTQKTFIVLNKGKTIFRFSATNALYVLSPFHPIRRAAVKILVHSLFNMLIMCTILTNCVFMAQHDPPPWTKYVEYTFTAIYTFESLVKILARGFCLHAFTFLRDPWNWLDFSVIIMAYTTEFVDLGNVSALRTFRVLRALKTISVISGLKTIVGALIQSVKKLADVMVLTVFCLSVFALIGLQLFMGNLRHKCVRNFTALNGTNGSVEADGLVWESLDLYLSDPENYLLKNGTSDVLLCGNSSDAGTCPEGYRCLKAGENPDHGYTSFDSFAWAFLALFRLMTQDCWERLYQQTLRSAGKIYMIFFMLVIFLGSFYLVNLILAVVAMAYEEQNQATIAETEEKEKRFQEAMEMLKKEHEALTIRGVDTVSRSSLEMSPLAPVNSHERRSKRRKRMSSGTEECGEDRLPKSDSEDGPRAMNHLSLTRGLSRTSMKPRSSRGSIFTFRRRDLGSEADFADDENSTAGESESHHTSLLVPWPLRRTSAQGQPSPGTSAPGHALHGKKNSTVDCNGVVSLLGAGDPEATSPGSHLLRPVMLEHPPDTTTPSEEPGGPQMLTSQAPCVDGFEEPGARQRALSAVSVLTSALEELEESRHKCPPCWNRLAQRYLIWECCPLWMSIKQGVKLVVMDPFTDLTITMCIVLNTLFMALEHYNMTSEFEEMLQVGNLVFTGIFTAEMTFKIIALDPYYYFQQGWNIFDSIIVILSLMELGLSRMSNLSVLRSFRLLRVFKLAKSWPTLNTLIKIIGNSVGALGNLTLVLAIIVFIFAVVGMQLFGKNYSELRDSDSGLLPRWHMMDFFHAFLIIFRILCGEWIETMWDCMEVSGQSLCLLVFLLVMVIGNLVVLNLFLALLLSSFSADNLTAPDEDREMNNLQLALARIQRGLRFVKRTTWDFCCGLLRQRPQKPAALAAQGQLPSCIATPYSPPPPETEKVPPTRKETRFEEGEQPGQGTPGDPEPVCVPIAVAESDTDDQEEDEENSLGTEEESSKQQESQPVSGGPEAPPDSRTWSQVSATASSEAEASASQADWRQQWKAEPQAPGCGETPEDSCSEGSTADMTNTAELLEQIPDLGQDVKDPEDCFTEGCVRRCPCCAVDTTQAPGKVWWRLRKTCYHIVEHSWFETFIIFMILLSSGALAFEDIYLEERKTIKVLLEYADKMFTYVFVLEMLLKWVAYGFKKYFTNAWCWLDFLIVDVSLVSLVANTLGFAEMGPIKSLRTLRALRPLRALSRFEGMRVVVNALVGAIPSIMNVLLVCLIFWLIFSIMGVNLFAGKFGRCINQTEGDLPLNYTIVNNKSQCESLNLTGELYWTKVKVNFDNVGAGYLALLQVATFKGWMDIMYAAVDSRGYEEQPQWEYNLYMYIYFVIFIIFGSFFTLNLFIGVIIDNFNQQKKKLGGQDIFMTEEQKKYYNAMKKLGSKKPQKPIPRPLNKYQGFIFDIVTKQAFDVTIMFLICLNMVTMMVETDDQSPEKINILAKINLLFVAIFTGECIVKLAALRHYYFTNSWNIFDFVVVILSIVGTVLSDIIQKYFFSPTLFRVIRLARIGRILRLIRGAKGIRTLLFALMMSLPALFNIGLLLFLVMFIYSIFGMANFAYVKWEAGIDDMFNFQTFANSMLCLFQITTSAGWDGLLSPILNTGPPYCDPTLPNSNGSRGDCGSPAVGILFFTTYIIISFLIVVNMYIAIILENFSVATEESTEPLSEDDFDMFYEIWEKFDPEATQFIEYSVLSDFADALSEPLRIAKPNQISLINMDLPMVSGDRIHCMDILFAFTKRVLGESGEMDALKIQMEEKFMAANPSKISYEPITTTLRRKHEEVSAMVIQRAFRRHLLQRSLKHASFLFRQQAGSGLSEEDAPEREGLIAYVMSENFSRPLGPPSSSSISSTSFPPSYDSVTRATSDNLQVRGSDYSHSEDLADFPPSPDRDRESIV

For the compound `CC(C)(O)c1cncc(-c2nc3ccc(F)cc3n2C2CC2)c1` [MSD-CYP11B2], the “inhibition (INH)” value in [1] is “Not Active”. In addition, the IC50 amounted to 0.3 nM in series [2] and 41 nM in series [7]. Moreover, at 0.3 mg/kg the inhibition in vivo in series [3] was 95%. Further, the “Cp(f)” value in series [4] is 12 nM; in series [5] it was 27 nM. Further, the outcome in series [6] was inactive. In addition, the inhibition result in series [8] and in series [9] was “inactive” each time.

Turning to `Fc1cncc(-c2nc3cc(F)c(F)cc3n2C2CC2)c1`, the concentration for half-maximal inhibition (IC50) in series [10] was 4.7 nM; in series [11], 435 nM; in series [12] it was 2490 nM; in series [15], over 30000 nM; in series [16], over 30000 nM. The “inhibition (INH)” value in series [1] is recorded as “Not Active”. Also, the half-life in [13] is 7.4 h. The inhibition entry in series [14] was “Active”.

The values above are taken from ChEMBL document CHEMBL3580617, “Discovery of Benzimidazole CYP11B2 Inhibitors with in Vivo Activity in Rhesus Monkeys” (ACS Med Chem Lett, 2015).
